Screening results: PubChem, The Scripps Research Institute Molecular Screening Center
GPR7 antag: GPR7 receptor antagonists, primary screen, cell-based, fluorescence, single concentration; 290,000 compounds, 1.1% hits; GPR7-expressing cells, fluorescence antagonist assay; AID 1861, 2009; Neuropeptides B/W receptor type 1 (Homo sapiens), P48145; inhibition, % at 4.4 µM; in the data active means inhibition above about 16%, passing the limit was not always enough;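 further: cells stimulated with the agonist NPW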
Target sequence (P48145 whole entry, looked up): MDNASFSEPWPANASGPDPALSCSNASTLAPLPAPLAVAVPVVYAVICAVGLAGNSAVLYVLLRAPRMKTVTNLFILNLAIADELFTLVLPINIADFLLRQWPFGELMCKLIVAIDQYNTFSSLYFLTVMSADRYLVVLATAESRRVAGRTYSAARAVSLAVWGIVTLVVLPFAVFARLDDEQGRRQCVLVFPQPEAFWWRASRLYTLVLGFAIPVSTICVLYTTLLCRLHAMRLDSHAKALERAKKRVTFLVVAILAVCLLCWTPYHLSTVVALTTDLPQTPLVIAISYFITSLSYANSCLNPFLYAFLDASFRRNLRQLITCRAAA
OX1R antag-1: OX1R (HCRTR1) antagonists, primary screen, fluorescence, CHO/OX1R cells, Fluo-8 calcium, orexin A | Fluo-8 calcium fluorescence | inhibition, % at 5 µM | 330,000 compounds, 0.43% hits | AID 434989, 2010;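 active means inhibition above its plate's threshold, mean inhibition of all tested compounds on the plate plus 3 SD, cut at about 37% in these data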
GalR3 antagonist: GalR3 antagonists in HEK293 cells, primary screen, cell-based, fluorescence readout. AID 651719, 2012. inhibition, % at 3 µM. Galanin receptor type 3 (Homo sapiens), O60755. HEK293 GalR3-CNG cAMP membrane potential fluorescence; galR3 body fused to GalR1 C-terminus. 360,000 compounds, 0.44% hits;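 active means inhibition above the screen-wide average plus 3 SD, cut at about 13% in these data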;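 further: forskolin and galanin both at EC90 stimulate the cells; cAMP rise reported by CNG channel membrane potential dye signal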
Target sequence (O60755 1-299 limits assumed): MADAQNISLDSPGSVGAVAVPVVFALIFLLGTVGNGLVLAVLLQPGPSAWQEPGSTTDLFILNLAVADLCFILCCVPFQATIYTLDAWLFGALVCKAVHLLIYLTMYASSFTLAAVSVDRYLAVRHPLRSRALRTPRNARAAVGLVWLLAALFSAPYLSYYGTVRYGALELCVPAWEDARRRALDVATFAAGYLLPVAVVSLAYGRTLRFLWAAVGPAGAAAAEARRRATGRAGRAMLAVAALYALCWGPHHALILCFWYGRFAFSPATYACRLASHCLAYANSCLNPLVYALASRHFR
OX1R antag-2: antagonists of human orexin 1 receptor (OX1R). Orexin/Hypocretin receptor type 1 (Homo sapiens), O43613. OX1R-expressing cells, FRET antagonist read-out. inhibition, % at 6.6 µM. 330,000 compounds, 1.8% hits. AID 485270, 2010; in the data active means inhibition mostly above about 38%, no sharp cut-off; inactive means mostly below about 40%
CHO parental Ca: ATP-evoked calcium signal inhibitors, parental CHO, primary screen, counter-screen for OX1R antagonist project, cell-based, fluorescence, Fluo-8 calcium dye. parental CHO-K1, ATP-induced calcium, Fluo-8 fluorescence. inhibition, % at 5.6 µM. 330,000 compounds, 0.63% hits;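 active means inhibition above that plate's mean sample inhibition plus 3 SD, cut at about 26% in these data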
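Material: Parental CHO cells | Reagent: ATP | Compound dosing: Single nominal dose of 5.6 µM per compound | Detection: Intracellular calcium via Fluo-8 no-wash fluorescent dye | Read-out: % inhibition of ATP-induced calcium mobilization | Benchmarks: Low control ATP plus DMSO, high control DMSO only | Replicates: Singlicate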
Hits are given with their value; - = inactive; . = no result given. Only some compounds are listed: those with a hit (about 3.1% of all), similar ones and a draw of the others.

SMILES	GPR7 antag	OX1R antag-1	GalR3 antagonist	OX1R antag-2	CHO parental Ca
COc1ccc(CCNC(=O)CCCOc2ccc(C)cc2)cc1OC	-	-	-	-	-
O=C(Cn1cnc2cc([N+](=O)[O-])ccc2c1=O)N(Cc1ccccc1)C1CCS(=O)(=O)C1 (stereo not given)	-	-	-	-	-
Cc1cc(C)cc(C(=O)OCC(=O)NCc2cccs2)c1	26	-	-	-	-
CCNc1nc(Oc2ccc(C(=O)OC)cc2)nc(N(C)C)n1	-	-	-	-	-
Cc1cc(NC(=O)C(C)SCC(=O)Nc2ccccc2C(C)(C)C)no1 (stereo not given)	.	-	-	-	-
Cc1ccc(C(=O)N/C(=C/c2ccc(-c3cc(C(F)(F)F)ccc3Cl)o2)C(=O)NCc2cccnc2)cc1	-	-	-	36.0	-
CC(NC(=O)Cn1ncc(Cl)c(Cl)c1=O)C12CC3CC(CC(C3)C1)C2 (stereo not given)	23	-	.	-	-
CC1CCCC(NC(=O)C2CCCN2S(=O)(=O)c2cccc3nsnc23)C1C (stereo not given)	-	-	-	70.6	-
CC1(CC(=O)N/N=C/c2cc([N+](=O)[O-])c(O)cc2O)OCCO1	-	-	-	52.3	-
COc1ccc(C2=NS(=O)(=O)N(C)C(C(=O)N3CCC(C)CC3)=C2)cc1	-	-	.	-	-
COC(=O)c1nc2nc(-c3cccs3)cc(C(F)(F)F)n2n1	-	-	-	76.5	-
O=C(Cn1cnc2ccccc2c1=O)N1CCN(c2ccccc2)CC1	-	-	-	-	-
C=CCN=C1NC(CCc2ccccc2)C(C(=O)OC)=C(C)N1C (stereo not given)	.	.	-	.	.
Cc1ccc(Nc2nc(N)nc(-c3oc4ccccc4c3C)n2)cc1	-	-	.	-	-
O=C(Nc1cccc2c1CCCC2)c1cccc(F)c1	-	-	-	-	-
O=C(Nc1ccc(F)cc1F)c1cc(-c2ccco2)on1	-	-	-	-	35
CC(C)CN(C(=O)CSc1nnc(-c2ccco2)o1)c1c(N)n(Cc2ccccc2)c(=O)[nH]c1=O	-	-	-	68	-
O=C(NCCn1cc(SCc2ccc(F)cc2)c2ccccc21)c1c(F)cccc1F	-	-	.	-	42
O=C(CN1CCN(c2ccccc2O)CC1)Nc1cc([N+](=O)[O-])ccc1Cl	-	-	-	57.9	-
Cc1ccc(C(=O)NCCc2nnc3ccc(SCC(=O)Nc4nnc(C)s4)nn23)cc1	.	.	-	.	.
COC(=O)CCCC1=CC2=CC(=O)C(C)(OC(=O)c3cccs3)C(=O)C2=CN1Cc1ccccc1 (stereo not given)	.	-	-	-	-
COc1ccc2[nH]c3c(NCCC4=CCCCC4)ncnc3c2c1	23	.	-	.	.
Cn1cc(SCC(=O)NCc2ccc(F)cc2)c2ccccc21	-	-	-	-	-
COc1ccccc1-c1nnc(-c2ccc(N3CCOCC3)cc2)o1	-	-	-	74.5	-
COc1cc(/C=N/NC(=O)CSc2nc3ccccc3n2C)cc(OC)c1OC	-	-	-	-	-
SMILES	GPR7 antag	OX1R antag-1	GalR3 antagonist	OX1R antag-2	CHO parental Ca
C=CCSc1cc(C)nc2c(-c3ccccc3)cnn12	-	-	-	-	-
CC1CCCCN1C(=O)COC(=O)C1CCN(S(=O)(=O)c2ccc(Cl)c(C(F)(F)F)c2)CC1 (stereo not given)	.	-	-	-	-
CCC(=O)Nc1ccc(NC(=O)CSc2nnnn2Cc2ccccc2)cc1C	-	.	-	.	.
Cc1ccc(C)c(N2CCN(C(=O)c3cccn4c(=O)c5sccc5nc34)CC2)c1	-	-	-	-	-
COc1ccc(N=C2C(=O)N3CCCc4cccc2c43)cc1	-	-	-	66	-
CNC(=O)Cn1nc(-c2ccc(Cl)cc2)c2ccccc2c1=O	-	-	.	-	-
O=C(Nc1ccccc1Br)C1CCCN1S(=O)(=O)c1cccc2nsnc12 (stereo not given)	-	-	-	56.3	-
O=C(Nc1cccnc1)C1CCN(S(=O)(=O)c2ccc(Cl)cc2)CC1	-	-	-	-	-
CCn1c(CSc2ncccn2)nnc1SCC(=O)N1CCc2ccccc21	-	-	-	-	-
COc1ccc(C)cc1NC(=O)C(=O)NNC(=O)COc1ccc(Cl)cc1	-	-	-	-	35
CCCCCCCC/C=C\CCCCCCCC(=O)NCCc1ccc(O)c(O)c1	.	-	-	-	35.7
CCn1c(O)c(C=Nc2ccccc2)sc1=S	-	-	-	59	-
CCCCOc1ccc(CC(=O)NO)cc1	-	-	-	-	44
CSc1ccccc1NC(=O)c1cc(-c2ccco2)on1	-	-	-	66	-
COC(=O)C1=C(C)NC(=S)NC1c1ccc(-c2cc(Cl)ccc2Cl)o1 (stereo not given)	-	-	-	56	-
CC1CC1C(=O)OCC(=O)NNC(=O)c1ccc([N+](=O)[O-])cc1 (stereo not given)	.	-	-	34.3	-
CN(C)C(=S)NC(=S)Nc1ccc2ccccc2c1	.	.	-	.	.
Cc1nc(SCC(=O)Nc2nc3ccccc3s2)c(C#N)c(C)c1C	-	-	-	53.2	-
CCOC(=O)NNc1ccc2nonc2c1[N+](=O)[O-]	-	-	.	35	-
COC(=O)CN(c1cc(C(F)(F)F)ccc1Cl)S(C)(=O)=O	-	-	-	-	-
COc1ccc(-c2ccc(C(=O)NCCc3ccccc3)c3occc23)c(C)c1	.	.	-	.	.
CCN(C(=O)CSc1nnc(-c2ccccc2)o1)c1c(N)n(Cc2ccccc2)c(=O)[nH]c1=O	-	-	-	70	-
COc1ccccc1OCCSc1nc2ccccc2n1CCC(=O)O	-	-	-	67	-
O=C(Nc1nccs1)c1cn(-c2ccccc2)nc1-c1ccccc1	18.7	-	-	-	-
Cc1ccc(C(O)c2ncc(-c3ccccc3F)[nH]2)c(C)c1 (stereo not given)	.	.	-	.	.
SMILES	GPR7 antag	OX1R antag-1	GalR3 antagonist	OX1R antag-2	CHO parental Ca
CCOc1ccccc1NC(=O)C(OC(=O)c1ccccc1)c1ccccc1 (stereo not given)	-	-	-	-	53
COc1ccc(C(=O)Nc2cccc(NC(=O)c3cccs3)c2)cc1OC	-	-	-	75	-
Cc1ccc(S(=O)(=O)N2CCCc3ccccc32)cc1C	-	-	-	-	30
Cn1c(SCC(=O)N/N=C/c2cc([N+](=O)[O-])ccc2O)nnc1-c1ccccc1	-	-	-	-	-
O=C(Nc1ccccc1)c1nc[nH]c1C(=O)NCCCCNC(=O)c1[nH]cnc1C(=O)Nc1ccccc1	.	-	-	-	-
CCSc1nnc(-c2cc(Br)ccc2N=Cc2c(C)[nH]n(-c3ccccc3)c2=O)c(=O)[nH]1	-	-	-	75	-
O=C(Cn1c(C(=O)N2CCc3ccccc3C2)cc2sccc21)c1ccccc1	-	-	.	-	-
C[C@H]1CN([C@@H](C)CO)C(=O)c2cc(Br)cnc2O[C@H]1CN(C)C(=O)C1CC1	.	.	-	.	.
CN1CCC(NC(=O)Nc2cccc(C(F)(F)F)c2)CC1	-	-	-	-	-
O=C(CN1CCCCC1)Nc1nnc(-c2ccc([N+](=O)[O-])cc2)s1	-	-	-	58.0	-
